{"source": "paper PMC5955795", "about": "(Antiviral research, 2018)", "key": {"[1]": {"assay_type": "in vivo, human"}, "HIV-infected CD4 T cells": {"tested_on": "HIV-infected CD4 T cells", "assay_type": "cell-based, human", "conditions": "1μg/ml drug, seven days, n=4"}, "[2]": {"tested_on": "R5X4 dual-tropic HIV-1 (strain 89.6)", "assay_type": "cell-based", "conditions": "1μg/ml drug, seven days, n=3", "in_short": "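Anti-CD3 (1μg/ml plate-bound) plus IL2 (100ng/ml) stimulated CD4 T cells for 48 hrs at 37°C/5%CO2. Cells were infected at MOI 0.1 for 48 hrs with IL2, then 5×10^5 were seeded directly onto mature adipocytes differentiated from 5×10^4 preadipocytes/well. Co-culture ran seven days with IL-2 and drug. Read-out was intracellular p24 by flow cytometry (clone KC57) after viability dye; singlet wells per condition.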"}, "[3]": {"tested_on": "R5X4 dual-tropic HIV-1 (strain 89.6)", "assay_type": "cell-based", "conditions": "seven days, n=4"}, "[4]": {"tested_on": "R5X4 dual-tropic HIV-1 (strain 89.6)", "assay_type": "cell-based", "conditions": "0.1-1μg/ml TDF, n=5", "in_short": "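Infected CD4 T cells (5×10^5; anti-CD3/IL2-activated, MOI 0.1) were placed in 0.4μm-pore transwells above mature adipocytes in adipocyte maintenance medium. Drug was added to the lower wells just before, with 100ng/ml IL-2, for 6-7 days. Read-out was supernatant p24 by ELISA, reported as percent change relative to untreated. Singlet wells; experiments repeated with different donor cells; mean±sem.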"}, "[5]": {"tested_on": "R5X4 dual-tropic HIV-1 (strain 89.6)", "assay_type": "cell-based", "conditions": "0.1-1μg/ml TDF, seven days, n=6"}, "[6]": {"tested_on": "R5X4 dual-tropic HIV-1 (strain 89.6)", "assay_type": "cell-based", "conditions": "0.1-1μg/ml TDF, seven days, n=6", "remark": "listed apart in the source"}, "[7]": {"design": "species or system rhesus macaques", "conditions": "rhesus monkey, in vivo, sc"}, "[8]": {"conditions": "direct contact co-culture with adipocytes"}}, "note": "Where a name gives a salt, the structure may show the parent alone. Read-outs that look alike come from different tables or passages of the source."}
{"smiles": "COC(=O)N[C@H](C(=O)N[C@@H](Cc1ccccc1)[C@@H](O)CN(Cc1ccc(-c2ccccn2)cc1)NC(=O)[C@@H](NC(=O)OC)C(C)(C)C)C(C)(C)C", "note": "[atazanavir]", "values": [{"measurement": "intracellular concentration in tissues examined (tissue not specified)", "setting": "[1]; Pt.07", "value": "undetectable"}]}
{"smiles": "COc1cc2c(cc1Cc1cccc(Cl)c1F)c(=O)c(C(=O)O)cn2[C@H](CO)C(C)C", "note": "[elvitegravir]", "values": [{"measurement": "intracellular concentration in PBMC", "setting": "[1]; Pt.05", "value": "undetectable"}, {"measurement": "intracellular concentration in subcutaneous AT-SVF cells", "setting": "[1]; Pt.05", "value": 339, "unit": "fmol/million cells"}]}
{"smiles": "C[C@H](Cn1cnc2c(N)ncnc21)OCP(=O)(O)O", "note": "[tenofovir]", "values": [{"measurement": "CD69+p24+ expression", "setting": "HIV-infected CD4 T cells; co-culture with adipocytes", "value": "8-12%"}, {"measurement": "CD69+p24+ expression", "setting": "HIV-infected CD4 T cells; medium alone", "value": "< 2", "unit": "%"}, {"measurement": "HIV production (p24+)", "setting": "[2]; [8]", "value": "55-60%"}, {"measurement": "HIV production (p24+)", "setting": "[2]; medium alone", "value": "15-16 % p24+"}, {"measurement": "reduced HIV replication (intracellular p24)", "setting": "[3]; 1-5μg/ml tenofovir, in the presence of adipocytes", "value": "5-43%"}, {"measurement": "reduced HIV replication (intracellular p24)", "setting": "[3]; 1-5μg/ml tenofovir, medium alone", "value": "65-91%"}]}
{"smiles": "Nc1ccn([C@@H]2CS[C@H](COP(=O)(O)OP(=O)(O)OP(=O)(O)O)O2)c(=O)n1", "note": "[3TC-TP]", "values": [{"measurement": "concentration in serum", "setting": "[1]; human, in vivo", "value": 37, "unit": "ng/mL"}, {"measurement": "intracellular concentration in tissues examined (tissue not specified)", "setting": "[1]; human, in vivo", "value": "undetectable"}, {"measurement": "intracellular concentration in visceral AT-SVF cells", "setting": "[1]; human, in vivo", "value": "undetectable"}]}
{"smiles": "Nc1nc(NC2CC2)c2ncn([C@H]3C=C[C@@H](CO)C3)c2n1", "note": "[abacavir]", "values": [{"measurement": "intracellular concentration in lymph node cells", "setting": "[1]; Pt.06", "value": "undetectable"}, {"measurement": "intracellular concentration in visceral adipocytes", "setting": "[1]; Pt.06", "value": "undetectable"}]}
{"smiles": "CC(C)OC(=O)[C@H](C)N[P@](=O)(CO[C@H](C)Cn1cnc2c(N)ncnc21)Oc1ccccc1", "note": "[TAF, tenofovir alafenamide]", "values": [{"measurement": "CD69+p24+ expression", "setting": "HIV-infected CD4 T cells; co-culture with adipocytes", "value": "8-12%"}, {"measurement": "CD69+p24+ expression", "setting": "HIV-infected CD4 T cells; medium alone", "value": "< 2", "unit": "%"}, {"measurement": "reduced HIV replication (intracellular p24)", "setting": "[3]; 0.1-1μg/ml TAF, in the presence of adipocytes", "value": "1-64%"}, {"measurement": "reduced HIV replication (intracellular p24)", "setting": "[3]; 0.1-1μg/ml TAF, medium alone", "value": "40-98%"}]}
{"smiles": "C[C@@H]1CCO[C@H]2Cn3cc(C(=O)NCc4ccc(F)cc4F)c(=O)c(O)c3C(=O)N12", "note": "[dolutegravir]", "values": [{"measurement": "intracellular concentration in visceral AT-SVF cells", "setting": "[1]; Pt.01", "value": "undetectable"}, {"measurement": "intracellular concentration in lymph node cells", "setting": "[1]; Pt.03", "value": 793, "unit": "fmol/million cells"}, {"measurement": "intracellular concentration in subcutaneous AT-SVF cells", "setting": "[1]; Pt.03", "value": 129, "unit": "fmol/million cells"}, {"measurement": "intracellular concentration in subcutaneous adipocytes", "setting": "[1]; Pt.03", "value": 151, "unit": "fmol/million cells"}, {"measurement": "intracellular concentration in lymph node cells", "setting": "[1]; Pt.04", "value": 749, "unit": "fmol/million cells"}, {"measurement": "intracellular concentration in subcutaneous AT-SVF cells", "setting": "[1]; Pt.04", "value": "1,439 fmol/million cells"}, {"measurement": "intracellular concentration in subcutaneous adipocytes", "setting": "[1]; Pt.04", "value": 382, "unit": "fmol/million cells"}, {"measurement": "intracellular concentration in subcutaneous AT-SVF cells", "setting": "[1]; Pt.07", "value": 4, "unit": "fmol/million cells"}, {"measurement": "concentration in serum", "setting": "[1]; Pt.08", "value": "1,324 ng/ml"}, {"measurement": "intracellular concentration in PBMC", "setting": "[1]; Pt.08", "value": 46, "unit": "fmol/million cells"}, {"measurement": "intracellular concentration in lymph node cells", "setting": "[1]; Pt.08", "value": 17, "unit": "fmol/million cells"}, {"measurement": "intracellular concentration in subcutaneous AT-SVF cells", "setting": "[1]; Pt.08", "value": 449, "unit": "fmol/million cells"}, {"measurement": "intracellular concentration in subcutaneous adipocytes", "setting": "[1]; Pt.08", "value": 363, "unit": "fmol/million cells"}]}
{"smiles": "CC(C)OC(=O)OCOP(=O)(CO[C@H](C)Cn1cnc2c(N)ncnc21)OCOC(=O)OC(C)C", "note": "[TDF, tenofovir disoproxil fumarate]", "values": [{"measurement": "CD69+p24+ expression", "setting": "HIV-infected CD4 T cells; co-culture with adipocytes", "value": "8-12%"}, {"measurement": "CD69+p24+ expression", "setting": "HIV-infected CD4 T cells; medium alone", "value": "< 2", "unit": "%"}, {"measurement": "HIV production (p24+)", "setting": "[2]; [8]", "value": "55-60%"}, {"measurement": "HIV production (p24+)", "setting": "[2]; medium alone", "value": "15-16 % p24+"}, {"measurement": "reduced HIV replication (extracellular p24 by ELISA)", "setting": "[4]; in the presence of adipocytes", "value": "4-41%"}, {"measurement": "reduced HIV replication (extracellular p24 by ELISA)", "setting": "[4]; medium alone", "value": "57-85%"}, {"measurement": "reduced HIV replication (intracellular p24)", "setting": "[3]; 0.5-2μg/ml TDF, in the presence of adipocytes", "value": "15-38%"}, {"measurement": "reduced HIV replication (intracellular p24)", "setting": "[3]; 0.5-2μg/ml TDF, medium alone", "value": "60-95%"}, {"measurement": "effect of preadipocytes on antiviral activity", "setting": "[5]", "value": "neither preadipocytes or Caco-2 cells significantly affected"}, {"measurement": "effect of Caco-2 cells on antiviral activity", "setting": "[6]", "value": "neither preadipocytes or Caco-2 cells significantly affected"}]}
{"smiles": "C[C@@H](Cn1cnc2c(N)ncnc21)OCP(=O)(O)OP(=O)(O)OP(=O)(O)O", "note": "[TFV-DP]", "values": [{"measurement": "concentration in serum", "setting": "[1]; human, in vivo", "value": 246, "unit": "ng/mL"}, {"measurement": "intracellular concentration in PBMC", "setting": "[1]; human, in vivo", "value": 633, "unit": "fmol/million cells"}, {"measurement": "intracellular concentration in tissues examined (tissue not specified)", "setting": "[1]; human, in vivo", "value": "undetectable"}, {"measurement": "intracellular concentration in subcutaneous AT-SVF cells", "setting": "[1]; human, in vivo, sc", "value": 724, "unit": "fmol/million cells"}, {"measurement": "intracellular concentration in subcutaneous adipocytes", "setting": "[1]; human, in vivo, sc", "value": 7, "unit": "fmol/million cells"}, {"measurement": "intracellular concentration in PBMC", "setting": "[7]", "value": "80-770 fmol/million cells"}, {"measurement": "intracellular concentration in lysates of AT-SVF fractions", "setting": "[7]", "value": "undetectable"}, {"measurement": "intracellular concentration in lysates of adipocyte fractions", "setting": "[7]", "value": "undetectable"}]}
{"smiles": "CC(C)c1nc(CN(C)C(=O)N[C@H](C(=O)N[C@@H](Cc2ccccc2)C[C@H](O)[C@H](Cc2ccccc2)NC(=O)OCc2cncs2)C(C)C)cs1", "note": "[ritonavir]", "values": [{"measurement": "intracellular concentration in tissues examined (tissue not specified)", "setting": "[1]; Pt.07", "value": "undetectable"}]}
{"smiles": "Nc1nc(=O)n([C@@H]2CS[C@H](COP(=O)(O)OP(=O)(O)OP(=O)(O)O)O2)cc1F", "note": "[FTC-TP]", "values": [{"measurement": "concentration in serum", "setting": "[1]; human, in vivo", "value": "2,687 ng/ml"}, {"measurement": "intracellular concentration in PBMC", "setting": "[1]; human, in vivo", "value": "14,682 fmol/million cells"}, {"measurement": "intracellular concentration in lymph node cells", "setting": "[1]; human, in vivo", "value": "1,053 fmol/million cells"}, {"measurement": "intracellular concentration in tissues examined (tissue not specified)", "setting": "[1]; human, in vivo", "value": "undetectable"}, {"measurement": "intracellular concentration in subcutaneous AT-SVF cells", "setting": "[1]; human, in vivo, sc", "value": "4,459 fmol/million cells"}, {"measurement": "intracellular concentration in subcutaneous adipocytes", "setting": "[1]; human, in vivo, sc", "value": 11, "unit": "fmol/million cells"}, {"measurement": "intracellular concentration in PBMC", "setting": "[7]", "value": "700-1,400 fmol/million cells"}, {"measurement": "intracellular concentration in lysates of AT-SVF fractions", "setting": "[7]", "value": "undetectable"}, {"measurement": "intracellular concentration in lysates of adipocyte fractions", "setting": "[7]", "value": "undetectable"}]}
{"smiles": "Cc1ccnc2c1NC(=O)c1cccnc1N2C1CC1", "note": "[nevirapine]", "values": [{"measurement": "intracellular concentration in visceral adipocytes", "setting": "[1]; Pt.06", "value": 139, "unit": "fmol/million cells"}]}
{"smiles": "Nc1nc(=O)c2ncn([C@H]3C=C[C@@H](COP(=O)(O)OP(=O)(O)OP(=O)(O)O)C3)c2[nH]1", "note": "[CBV-TP]", "values": [{"measurement": "intracellular concentration in tissues examined (tissue not specified)", "setting": "[1]; human, in vivo", "value": "undetectable"}, {"measurement": "intracellular concentration in visceral AT-SVF cells", "setting": "[1]; human, in vivo", "value": "undetectable"}]}
